Activity calls are given as the source filed them. The calls are words filed in the database; no cut-off is given here.
Tests used:
[1] = biological target: Signal transducer and activator of transcription 3 (Homo sapiens) (UniProt P40763); assay: Inhibition of STAT3 in human HeLa cells assessed as decrease in phosphorylation of STAT3 at Tyr705 after 1 hrs by Western blot analysis; type: cell-based; details: dose microM <=80, time 1.0 hrs
Outline: (§1)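 HeLa cells were treated with graded doses for 1 h or 24 h. Total cell lysates were immunoblotted with specific antibodies against p-STAT3 (Tyr705), p-STAT3 (Ser727) and total STAT3.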

[2] = biological target: Signal transducer and activator of transcription 3 (Homo sapiens) (UniProt P40763); assay: Inhibition of STAT3 in human HeLa cells assessed as decrease in phosphorylation of STAT3 at Tyr705 upto 80 uM measured 15 to 120 mins by Western blot analysis; type: cell-based; details: dose microM <=80, time lower […], time upper […]
Outline: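 Time course in HeLa cells given 80 μM compound, sampled from 15 min onward through multiple hours; parallel runs at 20 and 40 μM. Total cell lysates Western blotted for p-STAT3 (Tyr705), p-STAT3 (Ser727) and total STAT3.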

[3] = biological target: Signal transducer and activator of transcription 3 (Homo sapiens) (UniProt P40763); assay: Inhibition of STAT3 in human HeLa cells assessed as decrease in phosphorylation of STAT3 at Ser727 after 24 hrs by western blot analysis; type: cell-based; details: dose microM <=80, time […]; outline: as §1
[4] = biological target: Signal transducer and activator of transcription 3 (Homo sapiens) (UniProt P40763); assay: Inhibition of STAT3 transcriptional activity in human HeLa cells assessed as downregulation of c-Myc expression upto 80 uM after 24 hrs by western blot analysis; type: cell-based; details: dose microM <=80, time […]
Outline: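 HeLa cells treated 24 h with a concentration series. Total cell lysates probed by Western blot with specific antibodies for the STAT3 target gene products cyclin D1, c-Myc and survivin.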

[5] = system: HeLa; assay: Induction of cell cycle arrest in human HeLa cells assessed as accumulation at G0/G1 phase at 10 uM measured after 24 hrs by flow cytometry analysis (reference value: 54.16%); type: functional
[6] = system: HeLa; assay: Induction of cell cycle arrest in human HeLa cells assessed as accumulation at G0/G1 phase at 20 uM measured after 24 hrs by flow cytometry analysis (reference value: 54.16%); type: functional
[7] = system: HeLa; assay: Induction of cell cycle arrest in human HeLa cells assessed as accumulation at G0/G1 phase at 40 uM measured after 24 hrs by flow cytometry analysis (reference value: 54.16%); type: functional
[8] = system: HeLa; assay: Induction of cell cycle arrest in human HeLa cells assessed as accumulation at S phase at 10 uM measured after 24 hrs by flow cytometry analysis (reference value: 34.04%); type: functional
[9] = system: HeLa; assay: Induction of cell cycle arrest in human HeLa cells assessed as accumulation at S phase at 40 uM measured after 24 hrs by flow cytometry analysis (reference value: 34.04%); type: functional
[10] = system: HeLa; assay: Induction of apoptosis in human HeLa cells assessed as viable cells at 40 uM incubated for 24 hrs by Annexin V-FITC/PI staining based flow cytometry (reference value: 92.45%); type: functional; details: read-out: Activity
[11] = system: HeLa; assay: Induction of apoptosis in human HeLa cells assessed as early apoptotic cells at 20 uM incubated for 24 hrs by Annexin V-FITC/PI staining based flow cytometry (reference value: 2.84%); type: functional
[12] = system: HeLa; assay: Induction of apoptosis in human HeLa cells assessed as late apoptotic cells at 40 uM incubated for 24 hrs by Annexin V-FITC/PI staining based flow cytometry (reference value: 4.7%); type: functional
[13] = biological target: Signal transducer and activator of transcription 3 (Homo sapiens) (UniProt P40763); assay: Inhibition of IL-6 induced STAT3 transcriptional activity in human HEK-Blue IL-6 cells assessed as secreted embryonic alkaline phosphatase reporter gene expression at 10 uM by microplate reader; type: cell-based
Outline: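 Single-concentration screen in HEK-Blue IL-6 cells: % inhibition of the SEAP reporter read-out of STAT3 pathway activity, with viability checked by MTT in parallel. Values are averages of three independent experiments.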

[14] = Cytotoxicity against human HeLa cells assessed as inhibition of cell viability at 10 uM measured after 48 hrs by MTT assay; type: cell-based; details: read-out: INH
[15] = system: HeLa; assay: Cytotoxicity against human HeLa cells assessed as inhibition of cell viability measured after 48 hrs by MTT assay; type: functional, cell-based
Outline: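 Growth was read by MTT assay and IC50 taken from dose–response curves. Values are averages of three independent experiments.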

[16] = Cytotoxicity against human HEK 293T cells assessed as cell growth inhibition at 50 uM measured after 48 hrs by MTT assay; type: cell-based
[17] = Cytotoxicity against human HEK 293T cells assessed as cell growth inhibition at 10 uM measured after 48 hrs by MTT assay; type: cell-based
[18] = system: Caco-2; assay: Antiproliferative activity against human Caco-2 cells assessed as cell growth inhibition measured after 48 hrs by MTT assay; type: functional, cell-based; details: Caco-2, 48 h
[19] = system: A549; assay: Antiproliferative activity against human A549 cells assessed as cell growth inhibition measured after 48 hrs by MTT assay; type: functional, cell-based; details: A549, 48 h
[20] = Antiproliferative activity against human U87MG cells assessed as cell growth inhibition measured after 48 hrs by MTT assay; type: functional, cell-based
[21] = system: PC-3; assay: Antiproliferative activity against human PC3 cells assessed as cell growth inhibition measured after 48 hrs by MTT assay; type: functional, cell-based; details: PC-3, 48 h
[22] = system: HT-29; assay: Antiproliferative activity against human HT29 cells assessed as cell growth inhibition measured after 48 hrs by MTT assay; type: functional, cell-based; details: HT-29, 48 h
[23] = Half life in Sprague-Dawley rat at 25 mg/kg, IG; type: ADME, organism-based; details: in vivo, po
Outline: (§2)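 Rats, n = 3 per group, received a single dose either intragastrically (25 mg/kg) or intravenously (5 mg/kg). Plasma concentration–time curves were used to derive t1/2α, t1/2β, Vd/F, CL/F, AUC0–∞, Tmax and Cmax. Absolute oral bioavailability was calculated from the ig and iv data.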

[24] = Elimination Half life in Sprague-Dawley rat at 25 mg/kg, IG; type: ADME, organism-based; details: in vivo, po, read-out: beta t1/2 (converted); outline: as §2
[25] = Elimination Half life in Sprague-Dawley rat at 5 mg/kg, iv; type: ADME, organism-based; details: in vivo, read-out: beta t1/2 (converted); outline: as §2
[26] = Apparent clearance in Sprague-Dawley rat at 5 mg/kg, iv; type: ADME, organism-based; details: in vivo, read-out: CL(app) (converted); outline: as §2
[27] = AUC (0 to infinity) in Sprague-Dawley rat at 25 mg/kg, IG; type: ADME, organism-based; parameters: route […], time infinity, dose 25 mg/kg; details: in vivo, po; outline: as §2
[28] = AUC (0 to infinity) in Sprague-Dawley rat at 5 mg/kg, iv; type: ADME, organism-based; parameters: route intravenous, time infinity, dose 5 mg/kg; details: in vivo; outline: as §2
[29] = Cmax in Sprague-Dawley rat at 25 mg/kg, IG; type: ADME, organism-based; parameters: route […], dose 25 mg/kg; details: in vivo, po; outline: as §2
[30] = Cmax in Sprague-Dawley rat at 5 mg/kg, iv; type: ADME, organism-based; parameters: route intravenous, dose 5 mg/kg; details: in vivo; outline: as §2
[31] = Absolute bioavailability in Sprague-Dawley rat at 25 mg/kg, IG; type: ADME, organism-based; details: in vivo, po; outline: as §2
[32] = system: HeLa; assay: Effect on Src level in human Hela cells upto 80 uM after 24 hrs by Western blot analysis; type: functional, cell-based; details: dose microM <=80, time […]
[33] = system: HeLa; assay: Effect on Jak2 level in human Hela cells upto 80 uM after 24 hrs by Western blot analysis; type: functional, cell-based; details: dose microM <=80, time […]
[34] = biological target: Tyrosine-protein kinase JAK2 (Homo sapiens) (UniProt O60674); assay: Inhibition of Jak2 phosphorylation at Tyr1007/1008 in human Hela cells upto 80 uM after 24 hrs by Western blot analysis; type: cell-based; details: dose microM <=80, time […]
[35] = biological target: Signal transducer and activator of transcription 3 (Homo sapiens) (UniProt P40763); assay: Binding affinity to GST-tagged human STAT3 using 5-carboxyfluorescein labelled peptide incubated for 1 hr by fluorescence polarization assay

Chain of Signal transducer and activator of transcription 3 (Homo sapiens) (P40763 whole entry): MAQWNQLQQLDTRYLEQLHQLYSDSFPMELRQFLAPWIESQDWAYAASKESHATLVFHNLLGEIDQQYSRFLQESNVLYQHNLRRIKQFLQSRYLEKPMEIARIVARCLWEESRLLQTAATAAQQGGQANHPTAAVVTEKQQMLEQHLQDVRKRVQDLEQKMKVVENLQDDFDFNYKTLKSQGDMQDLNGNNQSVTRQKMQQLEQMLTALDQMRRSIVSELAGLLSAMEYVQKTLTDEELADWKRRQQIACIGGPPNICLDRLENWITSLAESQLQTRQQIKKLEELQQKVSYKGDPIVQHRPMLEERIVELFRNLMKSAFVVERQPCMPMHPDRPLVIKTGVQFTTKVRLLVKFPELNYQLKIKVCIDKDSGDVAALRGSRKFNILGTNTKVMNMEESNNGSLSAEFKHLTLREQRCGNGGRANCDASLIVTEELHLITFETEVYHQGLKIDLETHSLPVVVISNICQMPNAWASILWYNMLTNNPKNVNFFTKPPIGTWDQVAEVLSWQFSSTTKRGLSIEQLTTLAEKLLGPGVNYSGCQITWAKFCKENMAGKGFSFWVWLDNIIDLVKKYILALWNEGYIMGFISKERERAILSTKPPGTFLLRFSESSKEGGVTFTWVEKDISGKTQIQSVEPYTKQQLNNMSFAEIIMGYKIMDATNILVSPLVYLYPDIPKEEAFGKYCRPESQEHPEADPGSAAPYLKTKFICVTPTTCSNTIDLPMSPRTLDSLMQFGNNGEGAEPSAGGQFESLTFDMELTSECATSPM
Chain of Tyrosine-protein kinase JAK2 (Homo sapiens) (O60674 whole entry): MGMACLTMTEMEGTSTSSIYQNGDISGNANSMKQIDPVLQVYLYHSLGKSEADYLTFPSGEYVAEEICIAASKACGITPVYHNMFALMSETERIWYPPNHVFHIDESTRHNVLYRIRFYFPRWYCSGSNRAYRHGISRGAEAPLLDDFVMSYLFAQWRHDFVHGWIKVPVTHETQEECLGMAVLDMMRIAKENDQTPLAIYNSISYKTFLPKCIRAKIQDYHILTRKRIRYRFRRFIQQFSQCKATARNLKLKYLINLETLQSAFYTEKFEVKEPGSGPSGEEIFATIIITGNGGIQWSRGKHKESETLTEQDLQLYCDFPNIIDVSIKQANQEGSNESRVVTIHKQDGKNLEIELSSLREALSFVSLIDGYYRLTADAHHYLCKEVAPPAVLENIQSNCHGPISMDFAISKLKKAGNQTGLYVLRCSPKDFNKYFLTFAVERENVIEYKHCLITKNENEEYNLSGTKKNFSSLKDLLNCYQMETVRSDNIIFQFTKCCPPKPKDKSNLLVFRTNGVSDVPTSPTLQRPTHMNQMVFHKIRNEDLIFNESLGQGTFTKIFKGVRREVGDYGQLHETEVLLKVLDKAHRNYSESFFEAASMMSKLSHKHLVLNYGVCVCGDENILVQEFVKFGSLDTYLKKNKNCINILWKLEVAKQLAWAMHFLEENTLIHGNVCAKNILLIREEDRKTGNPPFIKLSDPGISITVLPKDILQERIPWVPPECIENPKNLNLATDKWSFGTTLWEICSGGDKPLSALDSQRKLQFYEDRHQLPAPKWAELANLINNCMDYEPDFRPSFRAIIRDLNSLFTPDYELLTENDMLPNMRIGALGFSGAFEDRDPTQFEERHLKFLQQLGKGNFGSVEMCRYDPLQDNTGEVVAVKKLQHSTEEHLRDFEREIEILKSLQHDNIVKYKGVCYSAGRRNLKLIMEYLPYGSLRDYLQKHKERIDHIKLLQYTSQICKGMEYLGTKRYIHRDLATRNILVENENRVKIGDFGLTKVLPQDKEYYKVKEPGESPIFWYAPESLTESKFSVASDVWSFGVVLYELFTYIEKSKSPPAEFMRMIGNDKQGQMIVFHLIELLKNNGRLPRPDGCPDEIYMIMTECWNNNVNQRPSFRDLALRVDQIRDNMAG

## CC(=O)Oc1ccccc1C(=O)Nc1ncc([N+](=O)[O-])s1 [NITAZOXANIDE]
[1]
  inhibition: Dose-dependent effect
[2]
  inhibition: inactive
[3]
  inhibition: Dose-dependent effect
[4]
  inhibition: Dose-dependent effect
[5]
  Activity: 61.96%
[6]
  Activity: 69.88%
[7]
  Activity: 70.64%
[8]
  Activity: 28.45%
[9]
  Activity: 22.76%
[10]
  viability at 40 µM: 77.3%
[11]
  Activity: 4.49%
[12]
  Activity: 15.12%
[13]
  inhibition: 54.6%
[14]
  cytotoxicity at 48 h, 10 µM: 19.4%
[15]
  IC50: 35 µM
[16]
  inhibition at 48 h, 50 µM: 24.4%
[17]
  inhibition at 48 h, 10 µM: -3.3%
[18]
  IC50: 26.8 µM
[19]
  IC50: > 50 µM
[20]
  IC50: 30 µM
[21]
  IC50: 44.7 µM
[22]
  IC50: > 50 µM
[23]
  half-life: 36 min
[24]
  half-life: 48 min
[25]
  half-life: 18 min
[26]
  clearance: 8.33 mL/min/kg
[27]
  AUC(0-inf): 3200 ng·h/mL
[28]
  AUC(0-inf): 11200 ng·h/mL
[29]
  Cmax: 1000 ng/mL
[30]
  Cmax: 2800 ng/mL
[31]
  bioavailability: 5.7%
[32]
  Activity: inactive
[33]
  Activity: inactive
[34]
  inhibition: inactive
[35]
  Activity: inactive
